Most compounds without a hit are left out; they make up all but 1.1% or so of the library.
Diaphorase inh: counter-screen for diaphorase-based assays: diaphorase inhibitors and chemical oxidizers. diaphorase resazurin-to-resorufin fluorescence, NADH, 16 min; bacterial (C. kluyveri) enzyme, not human. inhibition, % at 20 µM. hit rate 0.69% among 190,000;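 active = primary screen inhibition at 20 µM above a set limit, cut at about 50% in these data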
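Assay system: diaphorase enzyme from Clostridium kluyveri; Input: enzyme working solution with 0.14 U/mL diaphorase; Timing: 16 min at room temperature; Technique: resorufin fluorescence, excitation 544 nm, emission 590 nm; Benchmarks: positive control minus NADH, DMSO neutral control.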
G6PDH CS: counter-screen for G6PDH assay hits: L. mesenteroides G6PDH inhibition | Purified L. mesenteroides G6PDH, diaphorase/resazurin coupled fluorescence, 45 min | inhibition, % at 5 µM | hit rate 0.12% among 200,000; in the data active = inhibition above about 50%
TbHK1 inh: T. brucei hexokinase 1 inhibition | hit rate 0.11% among 220,000 | inhibition, % at 10 µM | recombinant TbHK1, G6PDH-coupled NADH A340;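 active = inhibition of 50% or more in the single-dose primary screen; inactive = inhibition below 50%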
PMI act hi M6P: increases human PMI activity with near-saturating mannose 6-phosphate; activation factor at 20 µM; P34949; hit rate 0.34% among 190,000; coupled PMI enzyme assay, resazurin fluorescence, 20 min; stronger effect = higher value; 1 = untreated enzyme, 0 = substrate-free blank; AID 1216;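 active = activation factor of 2 or more at 20 µM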
Target sequence (P34949 whole entry, looked up): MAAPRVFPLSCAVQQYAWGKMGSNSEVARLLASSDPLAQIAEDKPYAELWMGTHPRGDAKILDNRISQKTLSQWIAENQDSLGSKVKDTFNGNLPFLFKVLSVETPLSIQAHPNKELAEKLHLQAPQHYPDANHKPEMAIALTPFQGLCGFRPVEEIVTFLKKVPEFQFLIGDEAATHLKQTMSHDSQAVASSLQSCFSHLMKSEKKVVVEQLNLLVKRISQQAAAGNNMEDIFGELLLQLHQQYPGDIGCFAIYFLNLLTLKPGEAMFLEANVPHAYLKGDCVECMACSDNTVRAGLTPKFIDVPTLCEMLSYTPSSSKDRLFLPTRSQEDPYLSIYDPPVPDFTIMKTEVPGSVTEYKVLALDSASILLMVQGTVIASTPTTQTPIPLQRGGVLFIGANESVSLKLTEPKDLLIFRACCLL
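Material: human phosphomannose isomerase with PGI, G6PDH, diaphorase coupling enzymes / Reagent: Man-6-P substrate 1.0 mM / Dosing: single compound dose of 20 µM, 1% DMSO final / Incubation: enzyme reaction with compound 20 min at room temperature / Signal: resorufin fluorescence (Ex 544/Em 590 nm) from resazurin via diaphorase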
Diaphorase act: activates diaphorase or chemically reduces, flagging diaphorase assay artifacts; Diaphorase/resazurin coupled assay, resorufin fluorescence, 16 min; stronger effect = higher value; 1 = vehicle wells, 0 = NADH-free wells; activation factor at 20 µM; hit rate 0.005% among 190,000; AID 1229;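 active = diaphorase activity raised at least twofold by the compound at 20 µM; inactive = activation factor below 2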
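Material: Clostridium kluyveri diaphorase, purified enzyme; Quantity: enzyme 0.07 U/mL final; Medium: HEPES pH 7.4 buffer with MgCl2 and Tween 20; Dosing: single compound dose of 20 µM, 1% DMSO final; Schedule: 16 min reaction at room temperature; Measured by: red resorufin fluorescence at 544/590 nm excitation/emission.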
PMI act: phosphomannose isomerase (human) activation | P34949 | purified human PMI, coupled resazurin fluorescence, 20 min; stronger effect = higher value; 1 = vehicle control, 0 substrate-free wells | activation factor at 20 µM | hit rate 0.005% among 190,000 | AID 1214;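 active = activation factor of 2 or more at 20 µM, relative to plate controls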
Of the large screens only hits and unclear results are named; the others gave an inactive call.

Cc1ccc(N/N=C2\CCS(=O)(=O)c3sccc32)cc1	PMI act hi M6P 2.8
COc1ccc(-c2c(=O)n(OCc3ccccn3)c3ccccc3[n+]2[O-])cc1OC	none
O=C(Cn1cnc2c(nnn2Cc2ccc(F)cc2)c1=O)Nc1ccccc1	none (no result: Diaphorase inh, G6PDH CS, PMI act hi M6P, Diaphorase act, PMI act)
CCOc1cc(CNc2ccc(O)cc2)ccc1OCc1ccc(Cl)cc1Cl	Diaphorase inh 66
S=c1nc(-c2sccc2OCc2ccc(Cl)cc2Cl)[nH][nH]1	Diaphorase inh 53.7
Cc1ccc(C)c(N2CCN(C(=O)C34CC5CC(C3)CC(n3nnc(C)n3)(C5)C4)CC2)c1	none (no result: Diaphorase inh, G6PDH CS, PMI act hi M6P, Diaphorase act, PMI act)
Cc1ccc(N(CCCCN2C(=O)c3ccccc3C2=O)C(=O)c2cccc([N+](=O)[O-])c2)cc1	none
Cc1ccc(C(c2nnnn2Cc2ccccc2)N2CCN(Cc3ccccc3)CC2)cc1 (configuration not stated)	Diaphorase inh 79.4
FC(F)Sc1nc2ccccc2[nH]1	none (no result: Diaphorase inh, G6PDH CS, PMI act hi M6P, Diaphorase act, PMI act)
NS(=O)(=O)c1ccc(N=C2C(=O)Nc3ccccc32)cc1	none (no result: Diaphorase inh, G6PDH CS, PMI act hi M6P, Diaphorase act, PMI act)
CCOC(=O)c1nnn2c1nc(N1CCCCC1)c1ccccc12	none (no result: Diaphorase inh, G6PDH CS, PMI act hi M6P, Diaphorase act, PMI act)
c1ccc(CN2CCN(C(c3ccccc3)c3nnnn3Cc3ccccc3)CC2)cc1 (configuration not stated)	none
COc1ccc(Br)cc1C1CC(=O)N2CN(Cc3ccccc3)CSC2=C1C#N (configuration not stated)	Diaphorase inh 57
COC(=O)C1CCN(C(=O)c2cc3c(=O)n4cccc(C)c4nc3n2Cc2ccccc2)CC1	none (no result: Diaphorase inh, G6PDH CS, PMI act hi M6P, Diaphorase act, PMI act)
S=c1nccc(-c2ccc3c(c2)CCO3)[nH]1	none (no result: Diaphorase inh, G6PDH CS, PMI act hi M6P, Diaphorase act, PMI act)
Cc1ccc(C2CC(=O)N3CN(c4ccc(Br)cc4)CSC3=C2C#N)o1 (configuration not stated)	Diaphorase inh 58
CCOC(=O)c1ccc(CC(=O)c2ccc(O)c(O)c2O)o1	Diaphorase inh 76.1
CCCCN(CC)C(=O)CSc1nc2c(sc(=S)n2-c2ccc(OCC)cc2)c(=O)[nH]1	Diaphorase inh 71.8
CCOC(=O)CC(=O)CSc1nc2c(sc(=S)n2-c2ccc(OCC)cc2)c(=O)[nH]1	Diaphorase inh 59.5
O=C(COC(=O)c1cc(S(=O)(=O)N2CCc3ccccc3C2)ccc1Cl)NCc1ccco1	Diaphorase inh 52
Cc1nc(C/C(=N\N)c2ccc(O)cc2O)cs1	PMI act hi M6P 2.3
CC(C)(C)N1C(=O)Cc2c1nc(N)c1c(N)nc(N3CCCCC3CO)c(C#N)c21 (configuration not stated)	Diaphorase inh 56.5
COc1ccc(OC)c(C2CC(=O)N3CN(c4cccc(Cl)c4C)CSC3=C2C#N)c1 (configuration not stated)	Diaphorase inh 52
COC(=O)c1ccc(C(=O)NN)cc1	none (no result: Diaphorase inh, G6PDH CS, PMI act hi M6P, Diaphorase act, PMI act)
NS(=O)(=O)c1cc(C(=O)OCC(=O)Nc2ccc(N3CCCCC3)cc2)ccc1Cl	none (no result: Diaphorase inh, G6PDH CS, PMI act hi M6P, Diaphorase act, PMI act)
Clc1ccc(-c2nnc(COc3ncnc4ccccc34)o2)cc1	none
Cc1ccc(NNC(=O)c2ccno2)c(C)c1	none (no result: Diaphorase inh, G6PDH CS, PMI act hi M6P, Diaphorase act, PMI act)
Cc1ccc(C2=NC(=O)/C(=C/c3cc(O)c(O)c(Br)c3)S2)cc1	Diaphorase inh 81
N#Cc1cccc(N=Cc2c(O)ccc3ccccc23)c1	G6PDH CS 62.1
CN(CCO)c1nc(N)c2c(N)nc3c(c2c1C#N)CC(=O)N3C1CCCC1	none
Cc1c(C(=O)Nc2ccc(S(=O)(=O)NCC3CCCO3)cc2)cccc1[N+](=O)[O-] (configuration not stated)	none
CCCOC(=O)C(=O)NNc1ccccc1	PMI act hi M6P 2.9
CCOC(=O)C(=O)NNc1ccc(Cl)cc1	PMI act hi M6P 2.5
CCOc1cc(C2Nc3cccc4cccc(c34)N2)ccc1O	none
NNC(=O)c1ccc2c(c1)S(=O)(=O)NNC2=O	PMI act hi M6P 2.9
C/C(=N\NC(=O)c1cccc(N/N=C(\C)c2cc(O)ccc2O)c1)c1cc(O)ccc1O	PMI act hi M6P 3
CCOC(=O)C(=O)NNc1ccccc1OC	none (no result: Diaphorase inh, G6PDH CS, PMI act hi M6P, Diaphorase act, PMI act)
NC(=S)N/N=C/c1cccc(O)c1O	Diaphorase inh 60, G6PDH CS 66
S=c1nc(SCc2ccccc2)[nH]c2ccccc12	Diaphorase inh 87
O=C1C(Cl)=C(NCCN2CCCCC2)C(=O)c2ccccc21	G6PDH CS 51.0
CN(Cc1ccco1)C(=O)Cn1nc(-c2ccc(Cl)cc2)ccc1=O	none
COc1cc(/C=C2\SC(c3ccc(C)cc3)=NC2=O)cc(OC)c1O	Diaphorase inh 66
CN(C)CCn1c(N)nc2ccccc21	none (no result: Diaphorase inh, G6PDH CS, PMI act hi M6P, Diaphorase act, PMI act)
CCOc1ccc(-n2c(=S)sc3c(=O)[nH]c(SCC(=O)NC(C)CC)nc32)cc1 (configuration not stated)	none
NNC(=O)c1csc(Cc2c(Cl)sc3ccc(Cl)cc23)n1	none (no result: Diaphorase inh, G6PDH CS, PMI act hi M6P, Diaphorase act, PMI act)
COc1ccccc1C(=O)C1CCCN(C(=O)Nc2ccccc2F)C1 (configuration not stated)	none
COc1ccc(-c2nn(-c3ccccc3)cc2C(=O)NC(=S)Nc2cc(Cl)ccc2Cl)cc1	none (no result: Diaphorase inh, G6PDH CS, PMI act hi M6P, Diaphorase act, PMI act)
Oc1cccc(/C=N/NC(=S)NCCN2CCOCC2)c1O	Diaphorase inh 66, G6PDH CS 60
Nc1n[nH]c(=S)n1/N=C1/C(=O)Nc2ccccc21	Diaphorase inh 79
CC(C)=CCN1CCNC(=O)C1CC(=O)NCc1nc(C)c(C)s1 (configuration not stated)	none
CCOC(=O)C(=O)NNc1ccc(C)cc1	PMI act hi M6P 2
COc1ccccc1N1CSC2=C(C#N)C(c3ccc(SC)cc3)CC(=O)N2C1 (configuration not stated)	Diaphorase inh 65
N#CC1=C2SCN(c3ccccc3)CN2C(=O)CC1c1c(Cl)cccc1Cl (configuration not stated)	Diaphorase inh 51
CN(C)/N=C1\CCS(=O)(=O)c2sccc21	none
CCc1ccccc1N1CSC2=C(C#N)C(c3cc(OC)c(OC)cc3OC)CC(=O)N2C1 (configuration not stated)	Diaphorase inh 50
CCC(C)c1ccc(NC(=S)NC(C)C2CCCO2)cc1 (configuration not stated)	none
Oc1cccc(/C=N/NC(=S)Nc2cccnc2)c1O	Diaphorase inh 60, G6PDH CS 51
C=CCc1cccc2cc(C(=O)Nc3ccccc3C(=O)O)c(=O)oc12	Diaphorase inh 92.7
C/C(=N\NC(=O)c1cccc(N/N=C(\C)c2ccco2)c1)c1ccco1	none
Cc1ccc(/C=C2\SC(N3CCCC3)=NC2=O)cc1	none
CC(C)(C)C1CCC2(CC1)NC(=S)N(c1ccccc1)N2 (configuration not stated)	PMI act hi M6P 2.8
COc1cc(/C=N/Nc2ccc(Cl)cc2)ccc1OC(=O)c1cccs1	PMI act hi M6P 2.3

Assay outcomes deposited in PubChem BioAssay by several laboratories.
